Data published in ChEMBL document CHEMBL1149147, “NR2B-selective N-methyl-D-aspartate antagonists: synthesis and evaluation of 5-substituted benzimidazoles” (J Med Chem, 2004).

Assays:
[1] = biological target: T1, Glutamate NMDA receptor; GRIN1/GRIN2B (Homo sapiens, UniProt Q05586+Q13224); experiment: Compound was evaluated for in vitro inhibition of [3H][(E)-N-(2-methoxybenzyl)cinnamamidine binding to human NR1a/NR2B receptors expressed in LtK-cells; type: cell-based
[2] = biological target: T1, Glutamate NMDA receptor; GRIN1/GRIN2B; experiment: In vitro inhibition of Glu/Gly stimulated [Ca2+] influx in LtK-cells expressing the hNR1a/NR2B receptor; type: functional
In short: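 Fluorescence readout of Ca2+ flux stimulated by glutamate/glycine in Ltk- cells stably expressing human NR1a/NR2B, measured as inhibition. IC50 is the geometric mean of at least n = 4, with 2×SEGM given.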

[3] = biological target: Voltage-gated inwardly rectifying potassium channel KCNH2 (Homo sapiens, UniProt Q12809); experiment: In vitro inhibition of MK-499 binding to hERG in HEK293 cells; type: cell-based; conditions: read-out: IP
[4] = biological target: T2, Adrenergic receptor alpha-1 (Rattus norvegicus, UniProt P15823+P23944+P43140); experiment: In vitro inhibitory activity against alpha-1 adrenergic receptor binding to rat brain membranes; parameters: species or system Membrane
T2 sequence (P15823 whole entry): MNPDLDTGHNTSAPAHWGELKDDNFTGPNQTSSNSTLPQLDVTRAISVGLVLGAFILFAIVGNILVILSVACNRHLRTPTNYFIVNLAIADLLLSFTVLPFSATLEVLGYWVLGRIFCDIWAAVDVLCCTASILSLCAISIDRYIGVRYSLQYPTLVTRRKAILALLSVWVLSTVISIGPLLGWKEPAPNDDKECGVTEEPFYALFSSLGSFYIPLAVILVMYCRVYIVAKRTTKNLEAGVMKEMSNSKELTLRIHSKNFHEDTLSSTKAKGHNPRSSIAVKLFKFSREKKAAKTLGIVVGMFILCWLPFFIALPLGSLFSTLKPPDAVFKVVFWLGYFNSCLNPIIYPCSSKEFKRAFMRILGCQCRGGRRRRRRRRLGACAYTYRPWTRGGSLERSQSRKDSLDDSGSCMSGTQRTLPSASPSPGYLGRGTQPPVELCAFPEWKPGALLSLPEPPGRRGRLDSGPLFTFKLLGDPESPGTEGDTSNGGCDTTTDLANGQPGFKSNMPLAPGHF
T2 sequence (P23944 whole entry): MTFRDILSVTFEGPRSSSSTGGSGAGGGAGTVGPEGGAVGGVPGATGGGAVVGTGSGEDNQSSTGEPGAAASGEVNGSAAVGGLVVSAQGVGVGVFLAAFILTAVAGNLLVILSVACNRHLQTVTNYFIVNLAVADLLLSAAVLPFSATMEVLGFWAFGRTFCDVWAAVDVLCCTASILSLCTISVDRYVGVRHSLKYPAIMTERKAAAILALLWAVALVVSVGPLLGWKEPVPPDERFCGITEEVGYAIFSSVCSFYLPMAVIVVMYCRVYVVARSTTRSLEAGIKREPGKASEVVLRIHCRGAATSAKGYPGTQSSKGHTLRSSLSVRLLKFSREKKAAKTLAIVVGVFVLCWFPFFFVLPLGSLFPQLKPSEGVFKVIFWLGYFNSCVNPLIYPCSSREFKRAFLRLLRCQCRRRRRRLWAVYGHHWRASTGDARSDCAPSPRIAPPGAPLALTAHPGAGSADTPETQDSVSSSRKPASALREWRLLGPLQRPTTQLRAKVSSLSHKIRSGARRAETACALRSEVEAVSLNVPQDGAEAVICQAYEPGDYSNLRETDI
T2 sequence (P43140 whole entry): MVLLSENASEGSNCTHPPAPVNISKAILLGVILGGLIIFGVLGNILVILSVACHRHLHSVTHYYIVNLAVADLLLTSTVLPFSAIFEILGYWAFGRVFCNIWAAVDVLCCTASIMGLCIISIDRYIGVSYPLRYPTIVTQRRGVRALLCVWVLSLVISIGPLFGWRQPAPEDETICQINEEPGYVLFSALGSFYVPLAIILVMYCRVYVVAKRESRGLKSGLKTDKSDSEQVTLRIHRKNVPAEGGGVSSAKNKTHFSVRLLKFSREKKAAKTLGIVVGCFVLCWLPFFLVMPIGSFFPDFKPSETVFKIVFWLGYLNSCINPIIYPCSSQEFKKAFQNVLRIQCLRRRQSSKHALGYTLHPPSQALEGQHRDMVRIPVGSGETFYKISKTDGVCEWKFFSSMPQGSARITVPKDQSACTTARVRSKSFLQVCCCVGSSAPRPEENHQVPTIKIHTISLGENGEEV
In short: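 Competition binding to α1-adrenergic receptors on membranes prepared from rat brain, using the prazosin binding assay. IC50 is the geometric mean of at least 4 determinations.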

[5] = Oral bioavailability in rat; type: ADME, organism-based; conditions: in vivo
In short: (§1)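 Conscious male Sprague-Dawley rats (n = 3–4) given single doses: 2 mg/kg iv in 100% DMSO, or 10 mg/kg po by gavage in 1% methylcellulose. Plasma was sampled at multiple times up to 24 h. Interanimal variability was below 20%.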

[6] = Half-life in mongrel dogs was determined; type: ADME, organism-based, Canis lupus familiaris; conditions: dog, in vivo
In short: (§2)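 Single doses in dogs (n = 2): 1 mg/kg iv in 100% DMSO, or 3 mg/kg po gavaged in 1% methylcellulose suspension. Plasma was sampled at multiple time points up to 24 h. Interanimal variability was below 20%.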

[7] = Half-life in rats was determined; type: ADME, organism-based; conditions: rat, in vivo; in short: as §1
Rattus norvegicus [8] = experiment: Compound was evaluated in vivo for carrageenan induced mechanical hyperalgesia in rats, intravenously; type: functional
In short: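 Male Sprague-Dawley rats (100–120 g) received 4.5 mg carrageenan in 0.15 mL saline intraplantar, or saline. Agent was given iv in 50% PEG-200/D5W (n = 6/dose) 15 min before the paw pressure read at 3 h. Threshold was taken as vocalization on an algometer.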

[9] = Plasma clearance (in vivo) in mongrel dogs was determined; type: ADME, organism-based, Canis lupus familiaris; conditions: dog; in short: as §2
[10] = Oral bioavailability in dog (mongrel); type: ADME, organism-based, Canis lupus familiaris; conditions: in vivo; in short: as §2
[11] = Plasma clearance (in vivo) in rats was determined; type: ADME, organism-based; conditions: rat; in short: as §1
Rattus norvegicus [12] = experiment: Compound was evaluated in vivo for carrageenan induced mechanical hyperalgesia in rats, perorally; type: functional
In short: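 Male Sprague-Dawley rats (100–120 g) received 4.5 mg carrageenan intraplantar, with a 3 h post-injection paw pressure (vocalization) threshold. Agent was gavaged in 1% methylcellulose suspension (n = 8/dose) 1 h before the reading. Response is expressed as % of carrageenan hyperalgesia; the highest oral dose was 30 mg/kg, one determination.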

Sequence of Voltage-gated inwardly rectifying potassium channel KCNH2 (Q12809 whole entry): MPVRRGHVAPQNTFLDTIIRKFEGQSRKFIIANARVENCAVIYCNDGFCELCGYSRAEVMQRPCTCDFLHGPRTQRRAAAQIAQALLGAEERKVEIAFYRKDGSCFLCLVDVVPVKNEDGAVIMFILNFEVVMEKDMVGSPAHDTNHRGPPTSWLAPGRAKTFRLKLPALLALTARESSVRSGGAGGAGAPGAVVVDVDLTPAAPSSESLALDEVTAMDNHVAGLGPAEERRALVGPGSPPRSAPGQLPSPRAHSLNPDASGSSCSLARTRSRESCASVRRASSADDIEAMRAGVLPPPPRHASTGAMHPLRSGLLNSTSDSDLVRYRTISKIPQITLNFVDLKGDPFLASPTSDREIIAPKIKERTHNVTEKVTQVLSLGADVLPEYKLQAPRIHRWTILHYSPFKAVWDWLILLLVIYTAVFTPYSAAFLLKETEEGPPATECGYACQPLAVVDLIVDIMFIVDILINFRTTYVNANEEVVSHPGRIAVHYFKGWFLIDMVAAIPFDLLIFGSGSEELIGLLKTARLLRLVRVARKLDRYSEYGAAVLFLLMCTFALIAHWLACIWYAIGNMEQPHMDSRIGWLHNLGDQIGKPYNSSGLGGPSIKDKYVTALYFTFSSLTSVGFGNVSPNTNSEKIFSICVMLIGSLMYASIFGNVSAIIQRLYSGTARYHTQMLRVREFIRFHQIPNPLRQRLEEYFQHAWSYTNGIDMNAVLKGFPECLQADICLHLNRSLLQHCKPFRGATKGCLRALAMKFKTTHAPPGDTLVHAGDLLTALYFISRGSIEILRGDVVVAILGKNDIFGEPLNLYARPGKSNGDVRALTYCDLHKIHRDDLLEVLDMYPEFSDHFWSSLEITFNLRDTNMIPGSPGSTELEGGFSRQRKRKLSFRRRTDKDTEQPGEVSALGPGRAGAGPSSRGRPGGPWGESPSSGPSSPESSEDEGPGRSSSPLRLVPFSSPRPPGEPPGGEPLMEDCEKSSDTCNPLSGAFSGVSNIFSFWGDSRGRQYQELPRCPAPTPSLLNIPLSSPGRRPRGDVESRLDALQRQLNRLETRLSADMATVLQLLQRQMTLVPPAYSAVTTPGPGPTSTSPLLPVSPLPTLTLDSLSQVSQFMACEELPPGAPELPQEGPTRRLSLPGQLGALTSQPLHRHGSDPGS
T1 sequence (Q13224 whole entry, other chains not shown): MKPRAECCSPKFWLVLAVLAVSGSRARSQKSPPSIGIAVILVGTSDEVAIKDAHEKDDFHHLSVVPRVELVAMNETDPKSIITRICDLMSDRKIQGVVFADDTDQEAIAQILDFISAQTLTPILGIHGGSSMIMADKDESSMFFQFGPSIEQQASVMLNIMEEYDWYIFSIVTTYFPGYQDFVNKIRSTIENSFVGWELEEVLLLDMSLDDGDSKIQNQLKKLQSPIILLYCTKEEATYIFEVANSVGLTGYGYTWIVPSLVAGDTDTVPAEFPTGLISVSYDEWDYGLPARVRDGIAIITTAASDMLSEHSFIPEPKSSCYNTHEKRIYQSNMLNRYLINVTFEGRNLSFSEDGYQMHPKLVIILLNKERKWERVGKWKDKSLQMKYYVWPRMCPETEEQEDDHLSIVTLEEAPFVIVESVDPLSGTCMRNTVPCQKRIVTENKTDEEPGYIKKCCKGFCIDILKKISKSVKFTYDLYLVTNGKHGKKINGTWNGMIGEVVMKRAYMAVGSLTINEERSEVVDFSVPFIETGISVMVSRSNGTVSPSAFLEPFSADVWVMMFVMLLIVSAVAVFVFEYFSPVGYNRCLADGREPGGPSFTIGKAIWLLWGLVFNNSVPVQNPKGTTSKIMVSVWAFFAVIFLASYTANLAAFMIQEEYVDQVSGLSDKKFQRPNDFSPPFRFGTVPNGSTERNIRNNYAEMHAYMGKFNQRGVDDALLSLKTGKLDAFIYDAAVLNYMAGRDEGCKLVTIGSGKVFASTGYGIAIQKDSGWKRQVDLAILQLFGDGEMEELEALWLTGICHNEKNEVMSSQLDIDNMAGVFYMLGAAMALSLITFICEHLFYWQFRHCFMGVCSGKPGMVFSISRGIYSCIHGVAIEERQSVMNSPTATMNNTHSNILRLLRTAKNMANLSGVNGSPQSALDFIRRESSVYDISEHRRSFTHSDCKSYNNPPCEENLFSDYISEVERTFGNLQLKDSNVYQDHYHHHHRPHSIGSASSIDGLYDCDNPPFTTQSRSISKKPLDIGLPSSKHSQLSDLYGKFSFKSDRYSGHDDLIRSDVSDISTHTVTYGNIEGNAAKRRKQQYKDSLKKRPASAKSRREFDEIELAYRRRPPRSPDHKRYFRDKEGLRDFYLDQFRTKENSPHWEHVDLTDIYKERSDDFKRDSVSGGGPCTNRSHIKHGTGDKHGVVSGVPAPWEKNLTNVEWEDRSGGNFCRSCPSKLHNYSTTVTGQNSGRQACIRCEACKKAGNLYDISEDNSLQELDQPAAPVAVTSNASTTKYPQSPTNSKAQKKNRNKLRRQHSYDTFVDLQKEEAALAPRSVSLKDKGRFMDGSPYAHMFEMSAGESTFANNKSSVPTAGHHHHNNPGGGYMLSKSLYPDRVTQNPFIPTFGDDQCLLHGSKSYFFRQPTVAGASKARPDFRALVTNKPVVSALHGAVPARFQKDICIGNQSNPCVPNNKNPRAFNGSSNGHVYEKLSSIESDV

SMILES | Ki [1] [nM] | IC50 [2] [nM] | IC50 [3] [nM] | IC50 [4] [nM] | bioavailability [5] [%] | half-life [6] [min] | half-life [7] [min] | Activity (Rattus norvegicus [8]) [mg/kg] | clearance [9] [mL/min/kg] | bioavailability [10] [%] | clearance [11] [mL/min/kg] | Activity (Rattus norvegicus [12]) [mg/kg]
Oc1ccc2[nH]c(CN3CCC(Cc4cccc(F)c4)CC3)nc2c1 | 4.2 | 44 | 2100 | 520 |  |  |  |  |  |  |  | 
c1ccc(CC2CCN(Cc3nc4ccccc4[nH]3)CC2)cc1 | 420 | 710 | 1400 | 2800 |  |  |  |  |  |  |  | 
CC(C)S(=O)(=O)Nc1ccc2[nH]c(Cc3ccc(Oc4ccccc4)cc3)nc2c1 | 15 | 14 |  | 3100 |  |  |  |  |  |  |  | 
Cc1ccc(CC2CCN(Cc3nc4cc(O)ccc4[nH]3)CC2)cc1 | 0.4 | 5.7 | 390 | 830 |  |  |  |  |  |  |  | 
CS(=O)(=O)Nc1ccc2nc(CN3CCC(Cc4ccccc4)CC3)[nH]c2c1 | 0.99 | 1.9 | 340 | 1500 |  |  |  |  |  |  |  | 
CN(c1ccc2[nH]c(Cc3ccc(Oc4ccccc4)cc3)nc2c1)S(C)(=O)=O | 470 | 25 | 640 | 2000 |  |  |  |  |  |  |  | 
O=[N+]([O-])c1ccc2[nH]c(Cc3ccc(Oc4ccccc4)cc3)nc2c1 |  | 6600 | 770 | 1200 |  |  |  |  |  |  |  | 
Oc1ccc2[nH]c(Cc3ccc(Oc4ccccc4)cc3)nc2c1 | 3.2 | 9.2 | 720 | 200 |  |  |  |  |  |  |  | 
N#Cc1ccc2[nH]c(Cc3ccc(Oc4ccccc4)cc3)nc2c1 | 790 | 800 | 1100 | 3400 |  |  |  |  |  |  |  | 
Oc1cccc2[nH]c(Cc3ccc(Oc4ccccc4)cc3)nc12 | 140 | 150 | 860 | 5500 |  |  |  |  |  |  |  | 
CCCS(=O)(=O)Nc1ccc2[nH]c(Cc3ccc(Oc4ccccc4)cc3)nc2c1 | 21 | 19 | 400 | 4800 |  |  |  |  |  |  |  | 
Oc1ccc2[nH]c(CN3CCC(Cc4ccc(F)cc4)CC3)nc2c1 | 1.1 | 12 | 500 | 620 |  |  |  |  |  |  |  | 
CC(C)S(=O)(=O)Nc1ccc2[nH]c(CN3CCC(Cc4ccccc4)CC3)nc2c1 | 240 | 300 |  | 570 |  |  |  |  |  |  |  | 
Nc1ccc2[nH]c(Cc3ccc(Oc4ccccc4)cc3)nc2c1 | 180 | 78 | 120 | 2600 |  |  |  |  |  |  |  | 
Oc1ccc2[nH]c(CN3CCC(Cc4ccccc4)CC3)nc2c1 |  | 8.2 | 2600 | 670 | 20 | 402 | > 480 | 3.3 | 0.6 | 90 | 22.8 | 
CC(=O)Nc1ccc2[nH]c(Cc3ccc(Oc4ccccc4)cc3)nc2c1 | 93 | 42 | 2600 | 20000 |  |  |  |  |  |  |  | 
CCS(=O)(=O)Nc1ccc2[nH]c(Cc3ccc(Oc4ccccc4)cc3)nc2c1 | 3 | 2.1 | 1600 | 2800 |  |  |  |  |  |  |  | 
Oc1ccc2[nH]c(CN3CCC(Cc4c(F)cccc4F)CC3)nc2c1 | 0.82 | 21 | 3000 | 2600 |  |  |  |  |  |  |  | 
CS(=O)(=O)Nc1ccc2[nH]c(Cc3ccc(Oc4ccccc4)cc3)nc2c1 | 0.68 | 0.72 | 120 | 4000 | 97 |  | 118 |  |  |  | 8.3 | >30
O=S(=O)(Nc1ccc2[nH]c(Cc3ccc(Oc4ccccc4)cc3)nc2c1)c1ccccc1 | 17 | 49 | 680 | 14000 |  |  |  |  |  |  |  | 
COc1ccc2[nH]c(Cc3ccc(Oc4ccccc4)cc3)nc2c1 | 8400 | 9200 |  | 530 |  |  |  |  |  |  |  | 
c1ccc(Oc2ccc(Cc3nc4ccccc4[nH]3)cc2)cc1 | 260 | 200 | 2000 | 4200 |  |  |  |  |  |  |  | 
Oc1ccc2[nH]c(CN3CCC(Cc4ccccc4F)CC3)nc2c1 | 0.85 | 9.7 | 2900 | 730 | 6.4 | 390 | 60 | <3 | 0.6 | 87 | 12.3 | 
